pKi: −log10 of the molar value.
Columns and labels:
[1] = molecular target: T1, Prostaglandin D2 receptor 2 (Homo sapiens, UniProt Q9Y5Y4); test: Displacement of [3H]PGD2 from human CRTH2 receptor expressed in CHO cell membrane after 120 mins by scintillation counting; format: cell membranes
T1 sequence (Q9Y5Y4 whole entry): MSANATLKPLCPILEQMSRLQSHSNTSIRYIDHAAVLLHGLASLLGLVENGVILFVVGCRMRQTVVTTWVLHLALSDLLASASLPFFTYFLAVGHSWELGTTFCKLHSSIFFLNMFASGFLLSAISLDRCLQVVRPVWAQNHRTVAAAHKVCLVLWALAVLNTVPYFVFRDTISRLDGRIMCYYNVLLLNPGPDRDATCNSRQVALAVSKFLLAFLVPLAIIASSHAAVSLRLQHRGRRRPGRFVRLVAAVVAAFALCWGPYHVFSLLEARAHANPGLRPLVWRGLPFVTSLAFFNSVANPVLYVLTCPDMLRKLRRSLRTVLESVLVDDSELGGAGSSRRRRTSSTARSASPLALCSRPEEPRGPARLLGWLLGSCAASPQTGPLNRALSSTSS
Summary of the method: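 Ki derived from the displacement IC50 by the Cheng–Prusoff relationship, using the KD and radioligand concentration supplied by the analyser. Values are geometric means of three or more independent determinations.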

[2] = molecular target: T2, Prostaglandin D2 receptor 2 (Homo sapiens) (UniProt Q9Y5Y4); test: Displacement of [3H]PGD2 from human CRTH2 receptor expressed in CHO cell membrane at 2.8 uM after 120 mins by scintillation counting; format: cell membranes
T2 sequence (whole entry): T1 sequence (Q9Y5Y4 whole entry)

Row | Compound | pKi [1] | inhibition [2] [%]
1 | CCc1nn(Cc2cccc(Br)c2)c(CC)c1CC(=O)O | 6.25 | > 40
2 | CCc1nn(Cc2ccc3ccccc3c2)c(CC)c1CC(=O)O | 6.24 | > 40
3 | O=C(O)Cn1cnc2c1CCN(C(=O)c1csc(-c3ccccc3)n1)C2 | 6.12 | > 40
4 | CCc1nn(CC(=O)O)c(CC)c1Cc1ccc2ccccc2c1 | 6.20 | > 40
5 | CCCNC(=O)c1ccccc1OCc1cccc(C)c1OCC(=O)O | 6.48 | > 40
6 | Cc1ccc2cccc(OCc3ccccc3OCC(=O)O)c2n1 | 6.31 | > 40
7 | CCc1nn(Cc2cc(Cl)ccc2Cl)c(CC)c1CC(=O)O | 6.21 | > 40

Continued, values first:

Row | pKi [1] | inhibition [2] [%] | Compound
8 | 6.61 | > 40 | O=C(O)COc1ccccc1COc1ccc(Cl)cc1-c1ccno1
9 | 6.28 | > 40 | Cc1ccc(Cl)cc1OCc1ccccc1OCC(=O)O
10 | 6.23 | > 40 | O=C(O)COc1ccccc1COc1ccc(F)cc1C1CC1
